OX1R antag-1 = blocks the human orexin 1 receptor. O43613. 330,000 compounds, 0.43% hits. AID 434989. inhibition, % at 5 µM. CHO/OX1R cells, Fluo-8 calcium fluorescence, orexin A;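 active means inhibition above its plate's threshold, mean inhibition of all tested compounds on the plate plus 3 SD, cut at about 37% in these data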;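 further: 0% = orexin A challenge wells and 100% = SB-334867-A antagonist wells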
Target sequence (O43613 whole entry, looked up): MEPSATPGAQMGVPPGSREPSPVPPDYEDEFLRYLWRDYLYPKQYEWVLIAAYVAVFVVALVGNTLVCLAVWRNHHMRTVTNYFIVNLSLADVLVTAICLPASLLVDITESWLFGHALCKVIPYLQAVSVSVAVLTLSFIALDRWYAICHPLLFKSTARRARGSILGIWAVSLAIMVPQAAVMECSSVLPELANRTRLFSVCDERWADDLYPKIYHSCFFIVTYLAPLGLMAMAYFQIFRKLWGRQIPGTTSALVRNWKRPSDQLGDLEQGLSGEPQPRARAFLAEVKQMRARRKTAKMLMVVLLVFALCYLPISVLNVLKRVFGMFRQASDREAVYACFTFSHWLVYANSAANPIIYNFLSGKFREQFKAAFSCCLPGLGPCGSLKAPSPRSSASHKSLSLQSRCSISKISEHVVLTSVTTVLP
CHO-K1 Ca PAM = nonselective activator or artifact in parental CHO-K1 calcium assay | AID 602247 | ATP EC20, Fluo-8 calcium fluorescence; 0% at ATP EC20, 100% at ATP max | activation, % at 3 µM | 360,000 compounds, 0.02% hits;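 active means activation above the run cutoff, the mean activation of all test compounds plus 3 SD, cut at about 40% in these data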;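 further: peak over basal fluorescence ratio in a 140 s read after ATP addition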
CHO parental Ca = signal in parental CHO cells, OX1R antagonist counter-screen. 330,000 compounds, 0.63% hits. parental CHO-K1, ATP-induced calcium, Fluo-8 fluorescence. inhibition, % at 5.6 µM;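 active means inhibition above that plate's mean sample inhibition plus 3 SD, cut at about 26% in these data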;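 further: 0% = ATP-challenged DMSO wells and 100% = DMSO wells without ATP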
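Material: parental CHO cells / Compound: single nominal dose of 5.6 µM per compound / Signal: Fluo-8 fluorescence / Replicates: singlicate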
CHO-K1 Ca ag = counter-screen for M1 agonists: effect in parental CHO-K1 cells. Fluo-8 calcium fluorescence; scaled to maximal ATP response, vehicle zero. AID 602248. 360,000 compounds, 0.48% hits. activation, % at 3 µM; in the data active means activation above about 15%;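 further: untransfected CHO-K1 host cells lacking M1 receptor as counterscreen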
CHO-K1 Ca antag = M1 antagonist counterscreen hit in parental CHO-K1 cells | inhibition, % at 3 µM | AID 602250 | ATP-induced calcium, Fluo-8 fluorescence | 360,000 compounds, 0.6% hits;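 active means inhibition above a per-plate cutoff, the plate's mean sample inhibition plus 3 SD, cut at about 24% in these data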;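 further: 0% = DMSO plus EC80 ATP and 100% = DMSO alone without ATP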
OX1R antag-2 = antagonists of human orexin 1 receptor (OX1R) | O43613 | OX1R-expressing cells, FRET antagonist read-out | inhibition, % at 6.6 µM | 330,000 compounds, 1.8% hits | AID 485270; in the data active means inhibition mostly above about 38%, no sharp cut-off; inactive means mostly below about 40%;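 further: 0% = agonist challenge alone and 100% = reference antagonist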
OX1R HTRF confirm = OX1R (human) antagonism, HTRF confirmed; shares compounds with OX1R antag-2; OX1R-expressing cells, HTRF antagonist assay; inhibition, % at 6.6 µM; 1,800 compounds, 49% hits; AID 492964; in the data active means inhibition above about 55%;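 further: CHO cells expressing OX1R stimulated with orexin A at about EC80; 0% = agonist challenge alone and 100% = reference antagonist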
CHO-K1 HTRF = signal in parental CHO-K1 cells, OX1R antagonist counter-screen. shares compounds with OX1R antag-2. HTRF counterscreen. inhibition, % at 6.6 µM. 1,800 compounds, 48% hits. AID 493232; in the data active means inhibition above about 17%;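 further: 0% = agonist challenge with vehicle and 100% = vehicle alone without agonist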
* = called active by the depositor; / = not tested or not shown; + = active, no number. The list is not random: actives were taken first. Their share in the collection is about 2.9%.

SMILES	OX1R antag-1	CHO-K1 Ca PAM	CHO parental Ca	CHO-K1 Ca ag	CHO-K1 Ca antag	OX1R antag-2	OX1R HTRF confirm	CHO-K1 HTRF
N#C/C(=C/c1ccccc1OCc1ccc(F)cc1)c1ccc(C(=O)O)cc1	-16	14	-5	1	-10	18	/	/
O=[N+]([O-])c1ccc2nnn(O)c2c1	-13	35	-8	1	-20	91*	31	46*
N#CCCn1cc(C(=O)O)c(-c2ccc3ccccc3c2)n1	-6	17	0	0	-10	12	/	/
CC(=O)N(C)C1=C(O)c2ccccc2C(=O)C1=O	-7	4	-2	0	-4	83*	51	94*
COc1ccc(C(=O)C[n+]2ccc(-c3nnc4n3CCC4)cc2)cc1	-8	-12	-4	0	12	85*	64*	50*
Cc1cc(C=C2C(=O)c3ccccc3C2=O)c(C)n1C	10	23	-8	1	-5	92*	38	14
COc1cccc(CN2CCN(CC(=O)NCCc3ccccc3)CC2)c1	-22	15	-4	0	-6	0	/	/
NS(=O)(=O)c1ccc(O)c(NC(=O)c2ccc([N+](=O)[O-])o2)c1	-12	11	-8	0	-8	125*	48	61*
COc1ccc(-n2c(C)cc(/C=N/Nc3nnc(C)n3N)c2C)cc1	-13	7	-16	1	6	108*	22	14
CCOC(=O)c1cc2[nH]c3ccccc3c2[n+](-c2ccc([N+](=O)[O-])cc2)c1C	-8	20	-9	0	-7	114*	53	75*
CN1C2=CC=CC=CC2=[N+](C)C12C=CC(=[N+]([O-])[O-])C=C2[N+](=O)[O-] (stereo not drawn)	-13	-9	-9	0	0	144*	68*	90*
CC(=O)N1CCC(c2c[nH]c3ccccc23)CC1	-22	-9	-15	0	12	12	/	/
O=C(CNC(=O)c1cccs1)NCC(=O)OCC(=O)c1ccc([N+](=O)[O-])cc1	-3	15	-5	0	12	103*	36	43*
O=C(/C=C1\NC2(CCCC2)Cc2ccccc21)C(=O)N/N=C/c1ccccc1O	-11	8	-27	0	1	82*	47	5
Cc1ccc(C(=O)Oc2cccc(NC(=O)c3cccs3)c2)cc1S(=O)(=O)N1CCOCC1	21	5	16	3	0	79*	32	10
COc1cc(F)ccc1-c1csc(C(O)(c2ccccc2)C(F)(F)F)n1 (stereo not drawn)	/	8	/	0	-12	/	/	/
COc1ccc(C2CCN(Cc3cccnc3)CC2O)cc1 (stereo not drawn)	-16	16	-5	1	-6	96*	16	3
O=S(=O)(NCc1ccccn1)c1cccc2nsnc12	-4	23	-10	1	-12	85*	31	43*
CCCCOc1ccc(C(=O)NNC(=S)NC(=O)CC)cc1	-1	12	-1	8	6	2	/	/
COC(CNC(=O)c1ccc2nc(-c3cccs3)c(-c3cccs3)nc2c1)OC	1	22	-18	1	-10	84*	42	6
CC(=O)N1CCc2cc(Br)cc(S(=O)(=O)N3CCc4ccccc43)c21	-16	18	-15	5	-2	44	/	/
NC(=O)Nc1ccc(C(=O)OCC(=O)NC2CCCCC2)cc1	-19	16	-5	0	-13	15	/	/
Cc1cc(C(=O)N/N=C/c2ccc(C)s2)n[nH]1	-11	-12	7	0	-10	11	/	/
CC1Cc2ccccc2N1C(=O)CSc1nccc(=O)[nH]1 (stereo not drawn)	-5	14	-11	0	-4	13	/	/
O=[N+]([O-])c1ccc2c(c1)C(=NO)c1cc(Cl)c(Cl)cc1-2	/	27	/	3	-16	/	/	/
SMILES	OX1R antag-1	CHO-K1 Ca PAM	CHO parental Ca	CHO-K1 Ca ag	CHO-K1 Ca antag	OX1R antag-2	OX1R HTRF confirm	CHO-K1 HTRF
Cc1ccc(S(=O)(=O)N(CC(O)CN2CCOCC2)c2cccc([N+](=O)[O-])c2)cc1 (stereo not drawn)	-25	5	-32	0	-11	14	/	/
COc1cc(OC)c(NS(=O)(=O)c2c(C(=O)N3CCCCC3)c(C)n(C)c2C)cc1Cl	-8	9	13	0	-3	17	/	/
Cc1cnc(NC(=O)CCNC(=O)c2ccc([N+](=O)[O-])cc2)s1	-9	-4	1	0	8	7	/	/
N#Cc1cc2c(=O)n3ccccc3nc2n(Cc2ccco2)c1=NC(=O)c1ccco1	-16	4	-11	0	2	77*	47	42*
O=C(Cc1ccccc1)NNC(=O)c1ccc(Br)o1	/	-3	/	0	3	/	/	/
NNc1nc2c(F)cc(F)cc2s1	-18	12	-8	1	-3	33	/	/
Cc1ccc(S(=O)(=O)NC2=C(N3CCN(Cc4ccccc4)CC3)C(=O)c3ccccc3C2=O)cc1	-30	15	-18	0	-10	24	/	/
O=C(NC(=S)NC1CCS(=O)(=O)C1)c1ccccc1 (stereo not drawn)	-6	19	4	0	-6	17	/	/
O=[N+]([O-])c1nn(-c2ccc(Cl)cc2)n(O)c1=NCc1ccncc1	-21	9	-16	13	-4	84*	41	54*
COc1cccc(C(=O)OC2CCCN(C)C2)c1 (stereo not drawn)	3	10	1	0	-5	7	/	/
O=C(CCNC(=O)c1ccc(Br)cc1)OCc1ccccc1Cl	-16	-5	-24	0	-6	9	/	/
CN(C)CCNC(=O)C(=O)NCC1OCCN1S(=O)(=O)c1ccc([N+](=O)[O-])cc1 (stereo not drawn)	-1	16	-7	7	-7	89*	41	60*
O=C1C=C(Nc2ccc(O)cc2)C(=O)c2ccccc21	-14	6	-9	-1	-11	79*	32	25*
Cc1ccc(/C=C2/Sc3ccccc3N(CC(=O)NCCCOC(C)C)C2=O)cc1	27	19	-20	3	-1	84*	70*	5
CCN(CC)C1=NS(=O)(=O)c2cc([N+](=O)[O-])ccc21	-12	6	1	0	6	+	48	97*
Cc1nc2ccccc2c2oc(C(=O)Nc3ccc4c(c3)OCCO4)cc12	-8	7	-24	0	2	95*	89*	7
CC(=O)Nc1ccc(Nc2ccc3nonc3c2[N+](=O)[O-])cc1	-4	23	-1	2	-2	+	55*	93*
Cc1ccc(N2C(=O)c3cccc(Oc4ccc(Cl)cc4)c3C2=O)c(C)c1	-20	7	6	0	-12	30	/	/

Screening results (PubChem BioAssay)
